Assay outcomes (PubChem BioAssay)
Hits are enriched below; roughly 5.5% of the tested compounds scored in any of these assays.
WT yeast gro inh – growth inhibition of WT yeast, mitochondrial fusion screen; mitochondrial fusion phenotypic screen, WT strain; inhibition, % at 10 µM; actives 2.1% (n = 190,000); in the data active = inhibition above about 58%; tested in S. cerevisiae
Yeast lifespan up – yeast lifespan extension; actives 0.68% (n = 130,000); inhibition of the nicotinamide effect, % at 10 µM; AID 775; S. cerevisiae growth with nicotinamide, OD615; deaD strain in restrictive glucose medium;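 active = inhibition above a set limit, placed 3 SD over the median of all compounds, cut at about 26% in these data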;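 note: 0% = nicotinamide-treated wells and 100% = cells grown without nicotinamide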
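Test system: DeaD-strain S. cerevisiae / Buffer or medium: restrictive glucose medium / Also added: nicotinamide 1.5 mM / Doses: one concentration, 10 µM, DMSO 0.25% / Schedule: 48 h at 30 °C / Signal: OD615 measurement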
RAM network inh – inhibitors of the yeast RAM network; inhibition, % at 50 µM; S. cerevisiae dse1pr::URA3 reporter, 5-FOA growth OD615, 2 d; analog-sensitive cbk1-as2 kinase mutant strain; actives 1.8% (n = 190,000);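 active = inhibition above a set limit, 3 SD over mean compound inhibition, cut at about 8.4% in these data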;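 note: 0% = DMSO-only wells with no growth and 100% = 10 µM 1-NA-PP1 full growth; inhibition rescues growth on 5-FOA so higher OD means more RAM inhibition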
Yeast growth inh – chemicals that inhibit yeast BB579 growth in restrictive medium (lifespan-shortening candidates); inhibition, % at 10 µM; S. cerevisiae BB579 growth, OD615, 48 h; actives 0.51% (n = 140,000);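 active = inhibition above a set limit, 3 SD over the mean compound inhibition, cut at about 44% in these data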
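System: Saccharomyces cerevisiae DeaD strain BB579, replicative lifespan model yeast. Buffer or medium: restrictive glucose-based CSMM-D medium. Doses: one dose, 10 µM compound with 0.25% DMSO. Timing: 4 h preincubation and 48 h exposure at 30 °C. Detection: turbidity as optical density at 615 nm. Benchmarks: amphotericin B 10 µg/mL, positive.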
KCC2 mod – modulates chloride dependent transport by human KCC2. KCC2 cells, thallium flux FluoZin-2 fluorescence. B-score of Tl+ flux slope (higher = more flux/activation; lower = inhibition) at 10 µM. actives 2.2% (n = 190,000). AID 1456;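 active = thallium flux slope and its plate-corrected score both differing from the plate sample mean at a set confidence after two filtering rounds, in either direction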;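 note: slope of fluorescence scaled to starting intensity during 10 to 20 s after thallium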
Target sequence (Q9H2X9 whole entry, looked up): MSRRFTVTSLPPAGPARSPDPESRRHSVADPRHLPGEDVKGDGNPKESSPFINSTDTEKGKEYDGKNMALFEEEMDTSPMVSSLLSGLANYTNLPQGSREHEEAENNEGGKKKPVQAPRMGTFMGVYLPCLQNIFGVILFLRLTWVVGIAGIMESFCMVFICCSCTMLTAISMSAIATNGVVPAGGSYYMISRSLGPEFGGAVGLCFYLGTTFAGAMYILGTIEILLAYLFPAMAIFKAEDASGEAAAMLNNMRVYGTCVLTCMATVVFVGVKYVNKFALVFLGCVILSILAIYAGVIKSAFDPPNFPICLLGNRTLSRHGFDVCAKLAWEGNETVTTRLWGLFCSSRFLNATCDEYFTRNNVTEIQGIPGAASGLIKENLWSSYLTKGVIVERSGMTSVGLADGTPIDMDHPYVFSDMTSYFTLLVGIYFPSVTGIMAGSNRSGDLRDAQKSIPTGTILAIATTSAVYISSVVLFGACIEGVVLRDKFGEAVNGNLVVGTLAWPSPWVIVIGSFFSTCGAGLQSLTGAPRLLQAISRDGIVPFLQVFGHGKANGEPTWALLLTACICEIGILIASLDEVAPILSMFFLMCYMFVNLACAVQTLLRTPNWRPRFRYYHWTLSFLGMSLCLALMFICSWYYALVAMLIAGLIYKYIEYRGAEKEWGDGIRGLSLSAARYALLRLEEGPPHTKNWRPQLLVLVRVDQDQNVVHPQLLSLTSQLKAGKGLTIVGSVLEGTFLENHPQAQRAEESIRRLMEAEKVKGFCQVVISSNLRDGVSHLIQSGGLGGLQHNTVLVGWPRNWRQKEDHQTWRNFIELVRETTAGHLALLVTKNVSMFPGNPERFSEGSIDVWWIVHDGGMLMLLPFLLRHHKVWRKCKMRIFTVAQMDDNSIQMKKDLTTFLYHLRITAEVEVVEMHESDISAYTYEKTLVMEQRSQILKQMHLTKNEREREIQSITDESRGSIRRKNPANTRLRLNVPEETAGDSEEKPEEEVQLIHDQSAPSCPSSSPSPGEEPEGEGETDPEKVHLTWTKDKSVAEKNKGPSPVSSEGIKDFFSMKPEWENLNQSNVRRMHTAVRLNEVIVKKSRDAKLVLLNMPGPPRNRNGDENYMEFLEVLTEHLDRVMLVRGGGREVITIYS
* = called active by the depositor; i = inactive; nt = no result given.

SMILES	WT yeast gro inh	Yeast lifespan up	RAM network inh	Yeast growth inh	KCC2 mod
CCOc1ccc2nc(/N=C/c3c(C)[nH]n(-c4ccc(C)cc4)c3=O)sc2c1	27	2	1	-18	69*
CCCc1ccc(Oc2cn[nH]c2-c2ccc(O)c(C)c2O)cc1	83*	-15	0	100*	0.27
Cc1ccc(S(=O)(=O)Nc2ccc(-c3csc(-c4ccccc4)n3)cc2)cc1	33	3	4	-33	0.22
COc1ccc(-c2cc(C)nc3c(-c4ccccc4)cnn23)cc1	-5	nt	9.0*	nt	-0.39
Cc1cccc(C)c1NC(=O)C1(N2CCN(C(=O)c3ccco3)CC2)CCCCC1	-4	7	0	-46	0.86
COc1cc2ccccc2cc1C(=O)NCC(c1cccs1)N(C)C (configuration not stated)	-2	nt	3	nt	-3
COc1cc(OC)cc(-c2nc3ccccc3c(=O)n2OC(=O)c2ccccc2C)c1	-4	61*	5	-12	-0.43
COc1cc(NS(=O)(=O)c2cc(C)ccc2OC)c(OC)cc1Cl	11	-19	3	-4	nt
O=C(NC(=S)Nc1nc2c(s1)CCCC2)c1ccc(C(=O)c2ccccc2)cc1	6	2	4	-33	23*
CC(/C=C/c1ccccc1)=N/NC(=O)Cn1nnc(N)n1	nt	nt	nt	nt	-0.027
CNC(=O)CCCCC(=O)N/N=C/c1ccc(Cl)cc1Cl	nt	nt	nt	nt	-1
CC(C)(C)C(=O)Nc1nc2c(s1)CN(Cc1ccccc1)CC2	20	nt	0	nt	0.00075
CCCCCCCCCCCCCCCC(O)C(N)CO (configuration not stated)	27	-10	-1	100*	-0.073
C/C(=N\NC(=O)c1ccc(OC2OCCOC2Oc2ccc(C(=O)N/N=C(\C)c3ccncc3)cc2)cc1)c1ccncc1 (configuration not stated)	nt	nt	nt	nt	1.1
COc1ccc(CN(C(=O)c2cc(=O)c3cc(C)cc(C)c3o2)C2CCS(=O)(=O)C2)cc1 (configuration not stated)	nt	nt	nt	nt	-0.37
Cc1ccc(C2(CCNCc3ccc(N(C)C)cc3)CCOC(C(C)C)C2)cc1 (configuration not stated)	35	nt	0	nt	0.56
CC1Oc2ccccc2C=C1/C=N/Nc1ccc(C(=O)O)cc1 (configuration not stated)	nt	nt	nt	nt	0.37
O=C(CSc1nc2ccccc2s1)Nc1ccc(Cl)c(S(=O)(=O)N2CCOCC2)c1	34	3	9.9*	-51	0.45
O=S(=O)(Nc1cc(Cl)ccc1N1CCCCC1)c1cccs1	60*	-2	8	-80	nt
Cc1ccc(C2=NNC3(CCOC(C)(C)C3)S2)cc1 (configuration not stated)	17	nt	0	nt	25*
CCCCNC(=O)CNC(=O)c1cccs1	-2	-15	1	-24	-0.5
O=C(ON=C1CCN(S(=O)(=O)c2ccccc2)CC1)c1ccc(F)cc1	9	3	-1	8	nt
NNC(=O)c1ccc(COc2ccc3c(c2)CCC3)cc1	50	-5	-1	30	-0.14
Cc1ccc(/C=N/NC(=O)c2cccs2)s1	3	-6	1	-37	0.55
COc1nc(N2CCCCCC2)nc(N2CCCCCC2)n1	64*	5	1	-43	-0.27
SMILES	WT yeast gro inh	Yeast lifespan up	RAM network inh	Yeast growth inh	KCC2 mod
CCOC(=O)NC(NC(=O)OCC)C(=O)c1ccc(F)cc1	-18	-21	1	-50	0.021
COc1ccccc1/C=C/C(=O)NC(=S)N(C)C1CCCCC1	22	-10	0	-17	9.8*
C#Cc1ccc([C@H]2C=C(C(=O)N3CCOCC3)O[C@@H](OCc3ccc(CO)cc3)C2)cc1	-17	nt	1	nt	0.18
CCOC(=O)C1=CN(c2cccc(F)c2)C=C(C(=O)OCC)C1c1cc(OC)c(O)c([N+](=O)[O-])c1	88*	0	6	-14	nt
CCC(OC(=O)c1cc2sccc2n1C)C(=O)NCc1ccco1 (configuration not stated)	75*	-7	2	-75	-1.9
O=C(NC(=S)Nc1nc2c(s1)CSc1ccccc1-2)c1ccccc1	83*	66*	4	-55	nt
CS(=O)(=O)c1sc2nc(-c3cccs3)cc(-c3ccccc3)c2c1N	-25	-19	11*	6	0.01
COc1nc(Cl)cn(-c2ccc(C)cc2)c1=O	4	10	0	-18	0.45
Cc1ccc(Cl)c(OCC(=O)Nc2sc(C)c(C)c2C#N)c1	-11	-2	0	-9	0.021
Cc1ccc(/C=C(/C#N)C(=O)NC(C)c2ccccc2)o1 (configuration not stated)	3	6	2	3	-0.047
Cc1cc(C)cc(CC2CC(=O)N(c3ccc(Cl)cn3)C2=O)c1 (configuration not stated)	6	43*	0	-25	0.083
Cc1[nH]c2ccccc2c1N=Nc1ccccc1F	72*	nt	-1	nt	1.4
COc1ccc(CCNC(=S)Nc2ccc(C)cc2C)cc1	69*	-3	0	10	0.048
CC(=O)N(C(C)=O)c1c(C#N)c(C)n(-c2ccccc2)c1C(=O)c1ccccc1	27	32*	4	-52	-1.9
O=C(c1cc(COc2ccc(F)cc2Cl)on1)N1CCc2ccccc2C1	5	nt	10*	nt	-0.93
COc1cc(CC(=O)OCn2nnc3ccccc3c2=O)cc(OC)c1OC	1	nt	1	nt	0.49
CCOC(=O)CSc1ccc(S(=O)(=O)N2CCCC2)cc1[N+](=O)[O-]	0	nt	1	nt	-0.83
Clc1cc2nc3ccccn3c2cc1Cl	77	-32	2	43*	0.24
COc1nc(OCC#N)nc(N2CCCCC2)n1	-8	nt	2	nt	-0.4
N#C/C(=C/c1cn[nH]c1-c1ccc(Br)cc1)C(=O)O	-1	nt	3	nt	-0.099
COc1ccc(/C=C/C(=O)c2cc(Br)ccc2O)cc1OC	-25	nt	2	nt	-0.65
O=C(Cc1ccc(Cl)cc1Cl)Nc1cccc(S(=O)(=O)Nc2ccccc2F)c1	22	15	8.8*	2	-0.03
S=C(NCc1ccco1)Nc1cc(-c2ccccc2)[nH]n1	64*	nt	0	nt	-1.9
C#CCONC(=O)c1cc(OCC(F)(F)F)ccc1OCC(F)(F)F	13	9	2	-8	0.14
CC(C)(C)NC(=S)Nc1ccc(Nc2ccccc2)cc1	73*	-19	4	-5	nt
O=S(Cc1ccc(Br)cc1)Cc1nnc(SCc2c(F)cccc2Cl)n1-c1ccccc1 (configuration not stated)	77*	5	0	-20	-2.1
